pIC50: −log10 of the molar value.
Tests used:
[1] = Inhibition of melanogenesis in mouse B16-4A5 cells at 100 uM after 72 hrs by spectrophotometry; type: functional; conditions: B16-4A5, 72 h
[2] = Inhibition of melanogenesis in mouse B16-4A5 cells at 10 uM after 72 hrs by spectrophotometry; type: functional; conditions: B16-4A5, 72 h
[3] = Inhibition of melanogenesis in mouse B16-4A5 cells at 3 uM after 72 hrs by spectrophotometry; type: functional; conditions: B16-4A5, 72 h
[4] = Cytotoxicity against mouse B16-4A5 cells assessed as cell viability at 100 uM after 70 hrs by WST-8 assay
[5] = Inhibition of melanogenesis in mouse B16-4A5 cells at 30 uM after 72 hrs by spectrophotometry; type: functional; conditions: B16-4A5, 72 h
[6] = Inhibition of melanogenesis in mouse B16-4A5 cells at 1 uM after 72 hrs by spectrophotometry; type: functional; conditions: B16-4A5, 72 h
[7] = Inhibition of melanogenesis in mouse B16-4A5 cells after 72 hrs by spectrophotometry; type: functional, cell-based
[8] = Antimelanogenic activity in mouse B16-4A5 cells assessed as inhibition of tyrosinase mRNA expression at 30 uM after 72 hrs by RT-PCR analysis relative to beta-actin mRNA; type: functional
Outline: (§1)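 B16 melanoma 4A5 cells seeded at 1.0 × 10^5 cells/well in 6-well plates, cultured 24 h, then exposed to test compound plus theophylline 1 mM for 72 h. Total RNA extracted; cDNA from 1 µg RNA; SYBR Green real-time PCR (95 °C 2 min; 40 cycles 95/58/72 °C, 30 s each) with gene-specific primers; relative quantification normalized to β-actin mRNA.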

[9] = biological target: T1, Tyrosinase (Agaricus bisporus) (UniProt O42713); test: Inhibition of mushroom tyrosinase at 100 uM
T1 sequence (whole entry): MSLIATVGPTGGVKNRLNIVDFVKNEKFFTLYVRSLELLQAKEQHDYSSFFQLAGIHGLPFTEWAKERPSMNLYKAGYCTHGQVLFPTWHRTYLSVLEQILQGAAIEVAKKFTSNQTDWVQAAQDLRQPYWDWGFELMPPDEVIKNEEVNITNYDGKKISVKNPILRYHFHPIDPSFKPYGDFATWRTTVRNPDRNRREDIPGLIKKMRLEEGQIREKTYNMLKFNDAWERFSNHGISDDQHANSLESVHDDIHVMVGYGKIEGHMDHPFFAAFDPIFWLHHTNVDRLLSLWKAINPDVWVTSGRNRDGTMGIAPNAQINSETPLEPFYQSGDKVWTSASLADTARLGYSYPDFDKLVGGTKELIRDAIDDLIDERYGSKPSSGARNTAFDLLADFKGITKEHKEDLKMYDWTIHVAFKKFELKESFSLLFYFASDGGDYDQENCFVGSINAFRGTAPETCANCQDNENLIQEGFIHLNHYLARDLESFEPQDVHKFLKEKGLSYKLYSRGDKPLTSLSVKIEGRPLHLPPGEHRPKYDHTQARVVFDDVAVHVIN
Outline: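 Enzyme mix: 70 µL L-DOPA (2.5 mM in phosphate buffer) as substrate plus 20 µL test solution (DMSO, final 0.1%). Reaction started with 120 µL mushroom tyrosinase (80.5 units/mL), run 5 min at 25 °C. Dopaquinone measured by absorbance at 405 nm (reference 655 nm). Inhibition % = (A−B)/A × 100 versus vehicle.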

[10] = Antimelanogenic activity in mouse B16-4A5 cells assessed as inhibition of TRP2 mRNA expression at 10 uM after 72 hrs by RT-PCR analysis relative to beta-actin mRNA; type: functional; outline: as §1
[11] = Antimelanogenic activity in mouse B16-4A5 cells assessed as inhibition of TRP2 mRNA expression at 30 uM after 72 hrs by RT-PCR analysis relative to beta-actin mRNA; type: functional; outline: as §1
[12] = Antimelanogenic activity in mouse B16-4A5 cells assessed as inhibition of tyrosinase mRNA expression at 3 uM after 72 hrs by RT-PCR analysis relative to beta-actin mRNA; type: functional; outline: as §1
[13] = Antimelanogenic activity in mouse B16-4A5 cells assessed as inhibition of TRP1 mRNA expression at 3 uM after 72 hrs by RT-PCR analysis relative to beta-actin mRNA; type: functional; outline: as §1
[14] = Antimelanogenic activity in mouse B16-4A5 cells assessed as inhibition of TRP1 mRNA expression at 10 uM after 72 hrs by RT-PCR analysis relative to beta-actin mRNA; type: functional; outline: as §1
[15] = Antimelanogenic activity in mouse B16-4A5 cells assessed as inhibition of TRP1 mRNA expression at 30 uM after 72 hrs by RT-PCR analysis relative to beta-actin mRNA; type: functional; outline: as §1
[16] = Antimelanogenic activity in mouse B16-4A5 cells assessed as inhibition of TRP2 mRNA expression at 3 uM after 72 hrs by RT-PCR analysis relative to beta-actin mRNA; type: functional; outline: as §1
[17] = Antimelanogenic activity in mouse B16-4A5 cells assessed as inhibition of tyrosinase mRNA expression at 10 uM after 72 hrs by RT-PCR analysis relative to beta-actin mRNA; type: functional; outline: as §1

| Compound | inhibition at 100 µM [1] | inhibition at 10 µM [2] | inhibition at 3 µM [3] | viability at 70 h, 100 µM [4] | inhibition at 30 µM [5] | inhibition at 1 µM [6] | pIC50 [7] | fold change (FC) [8] | inhibition [9] | fold change (FC) [10] | fold change (FC) [11] | fold change (FC) [12] | fold change (FC) [13] | fold change (FC) [14] | fold change (FC) [15] | fold change (FC) [16] | fold change (FC) [17] |
| --- | --- | --- | --- | --- | --- | --- | --- | --- | --- | --- | --- | --- | --- | --- | --- | --- | --- |
| CN1CCc2ccccc2C1 | 15.9% | 9.4% | 9.7% | 82% | 16.5% | 10.6% |  |  |  |  |  |  |  |  |  |  |  |
| COc1cc2c3c(cc4ccccc4c3c1OC)N(C)CC2 [DEHYDRONUCIFERINE] | 78.4% | 11.8% | 4.8% | 77% | 8% | 14.5% | 4.07 |  |  |  |  |  |  |  |  |  |  |
| c1ccc2c(c1)CCNC2 [1,2,3,4-TETRAHYDROISOQUINOLINE] | 26.1% | -54.2% | -41.5% | 46% | 2.8% | -12.6% |  |  |  |  |  |  |  |  |  |  |  |
| COc1cc2ccnc3c2c(c1OC)-c1ccccc1C3=O [LYSICAMINE] |  | -1.5% | 8.7% | 22.5% | 65.3% | 4.8% |  |  |  |  |  |  |  |  |  |  |  |
| COc1cc2c3c(c1OC)-c1ccccc1C[C@H]3NCC2 | 91.9% | 12.1% | 16.2% | 82% | 17.6% | 5.8% | 4.20 |  |  |  |  |  |  |  |  |  |  |
| OC[C@H]1O[C@@H](Oc2ccc(O)cc2)[C@H](O)[C@@H](O)[C@@H]1O [ARBUTIN] | 38.1% | 10.6% |  |  | 20.4% |  | 3.76 |  |  |  |  |  |  |  |  |  |  |
| COc1cc2c3c(c1OC)-c1ccccc1C[C@H]3[N+](C)([O-])CC2 (some centres not stated) | 88.4% | -0.1% | -3.2% | 82% | 33.7% | -4.8% | 4.37 |  |  |  |  |  |  |  |  |  |  |
| COc1cc2c(cc1OC)C(Cc1ccc(O)cc1)N(C)CC2 (racemic) | 80.3% | 34% | 18.2% | 82% | 50.4% | 7.5% | 4.59 |  |  |  |  |  |  |  |  |  |  |
| COc1cc2c3c(c1OC)-c1ccccc1C[C@H]3N(C)CC2 [NUCIFERINE] | 89.3% | 32.1% | 16.5% | 46% | 72.3% | 11.5% | 4.80 | 0.38 | < 3% | 0.71 | 0.65 | 0.61 | 0.76 | 0.74 | 0.36 | 1.11 | 0.64 |
| COc1c(O)cc2c3c1-c1ccccc1C[C@H]3N(C)CC2 | 90.5% | 37.9% | 19.7% | 82% | 70.6% | 15.4% | 4.84 | 0.53 | < 3% | 0.96 | 0.88 | 0.65 | 0.79 | 0.72 | 0.49 | 1.1 | 0.76 |
| COc1c(O)cc2c3c1-c1ccccc1C[C@H]3NCC2 [ASIMILOBINE] |  |  |  | 46% |  |  |  |  |  |  |  |  |  |  |  |  |  |
| COc1cc2c3c(c1O)-c1ccccc1C[C@H]3N(C)CC2 |  | 27.3% | 11.1% | 39.7% | 65.9% | -2.6% | 4.71 |  |  |  |  |  |  |  |  |  |  |
| COc1cc2c3c(c1OC)C1(C=CC(=O)C=C1)C[C@H]3N(C)CC2 [PRONUCIFERINE] | 66.4% | 18.3% | 16.8% | 82% | 40.3% | 4% | 4.32 |  |  |  |  |  |  |  |  |  |  |
| COc1c(O)cc2c3c(cc4ccccc4c13)N(C)CC2 | 78.7% | 37.6% | 13.2% | 46% | 87.4% | 10.9% | 4.88 |  |  |  |  |  |  |  |  |  |  |
| COc1cc2c3c(c1)-c1ccccc1CC3N(C)CC2 (configuration not stated) |  | 76% | 54.7% |  | 82.5% | 39.1% | 5.70 |  |  |  |  |  |  |  |  |  |  |
| CN1CCc2ccccc2C1Cc1ccccc1 (configuration not stated) | 75.4% | 59.7% | 40.5% | 77% | 51.8% | 24.5% | 5.30 |  |  |  |  |  |  |  |  |  |  |
| COc1c(O)cc2c3c1-c1ccccc1C[C@@H]3NCC2 [ASIMILOBINE] | 36.2% | 12.1% | -7.4% |  | 39.7% | 7.4% | < 4.00 |  |  |  |  |  |  |  |  |  |  |
